Columns and labels:
[1] = organism: Rattus norvegicus; assay: Radioactivity distribution in bone of normal fischer rat after injection of [18F]fluoro-2-methylpropanoic acid after 120 min.; type: ADME, organism-based, Bone element; details: in vivo, 2 h
Procedure, shortened: (§1)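 Normal male Fischer 344 rats (200–250 g), anesthetized with i.m. ketamine:xylazine (1:1), got ~85 μCi of tracer in 0.3 mL sterile water i.v. via tail-vein catheter. Groups of four were killed at 5, 30, 60 or 120 min. Tissues were weighed and gamma-counted against dose standards, and counts were decay-corrected to %ID/g. Results are mean ± standard error (n = 4), compared by one-way ANOVA.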

[2] = organism: Rattus norvegicus; assay: Radioactivity distribution in pancreas of tumor-bearing fischer rat after injection of [18F]fluoro-2-methylpropanoic acid after 120 min; type: ADME, organism-based; details: in vivo, 2 h
Procedure, shortened: (§2)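 Male Fischer 344 rats carried intracranial 9L gliosarcoma, stereotactically implanted (4×10^4 cells) and used 17–19 days later. Awake, restrained animals received about 35 μCi tracer in 0.3 mL sterile water via the tail vein and were killed at 5, 60 or 120 min (n = 4–5). Tissues were weighed, gamma-counted, decay-corrected and reported as %ID/g ± standard error.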

[3] = organism: Rattus norvegicus; assay: Radioactivity distribution in testis of tumor-bearing fischer rat after injection of [18F]fluoro-2-methylpropanoic acid after 60 min; type: ADME, organism-based; details: in vivo, 1 h
Procedure, shortened: (§3)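 Male Fischer rats had 4×10^4 9L gliosarcoma cells implanted stereotactically into the brain, 3 mm right of midline, 1 mm anterior to bregma, 5 mm deep. They were used 17–19 days later. Awake, restrained rats got ~35 μCi in 0.3 mL sterile water by tail vein and were killed at 5, 60 or 120 min. Tissues, tumor and contralateral brain were gamma-counted, decay-corrected, as %ID/g, mean ± SE, n = 4–5.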

[4] = organism: Rattus norvegicus; assay: Radioactivity distribution in heart of normal fischer rat after injection of [18F]fluoro-2-methylpropanoic acid after 5 min.; type: ADME, organism-based; details: in vivo; procedure, shortened: as §1
[5] = organism: Rattus norvegicus; assay: Radioactivity distribution in blood of tumor-bearing fischer rat after injection of [18F]fluoro-2-methylpropanoic acid after 120 min; type: ADME, organism-based; details: in vivo, 2 h
Procedure, shortened: (§4)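 Male Fischer 344 rats carried intracranial 9L gliosarcoma, implanted stereotactically (4×10^4 cells) and used 17–19 days later. Awake restrained rats got ~35 μCi of tracer in 0.3 mL sterile water by tail-vein injection and were killed at 5, 60 or 120 min. Tissues were weighed and gamma-counted, and counts were decay-corrected to %ID/g. Results are mean ± standard error; n = 4 at 5 and 120 min, n = 5 at 60 min.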

[6] = organism: Rattus norvegicus; assay: Radioactivity distribution in brain of normal fischer rat after injection of [18F]fluoro-2-methylpropanoic acid after 60 min.; type: ADME, organism-based; details: in vivo, 1 h; procedure, shortened: as §1
[7] = organism: Rattus norvegicus; assay: Radioactivity distribution in liver of tumor-bearing fischer rat after injection of [18F]fluoro-2-methylpropanoic acid after 120 min; type: ADME, organism-based; details: in vivo, 2 h; procedure, shortened: as §2
[8] = organism: Rattus norvegicus; assay: Radioactivity distribution in brain of normal fischer rat after injection of [18F]fluoro-2-methylpropanoic acid after 120 min.; type: ADME, organism-based; details: in vivo, 2 h; procedure, shortened: as §1
[9] = organism: Rattus norvegicus; assay: Radioactivity distribution in pancreas of tumor-bearing fischer rat after injection of [18F]-fluoro-2-methylpropanoic acid after 60 min; type: ADME, organism-based; details: in vivo, 1 h; procedure, shortened: as §2
[10] = organism: Rattus norvegicus; assay: Radioactivity distribution in pancreas of normal fischer rat after injection of [18F]fluoro-2-methylpropanoic acid after 30 min.; type: ADME, organism-based; details: in vivo, 0.5 h
Procedure, shortened: (§5)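 Male Fischer 344 rats (200–250 g), fed ad libitum, anesthetized with intramuscular ketamine:xylazine (1:1, 0.1 mL/100 g). About 85 μCi tracer in 0.3 mL sterile water was given by tail-vein catheter. Groups of four were killed at 5, 30, 60 or 120 min. Tissues were weighed and gamma-counted against dose standards, decay-corrected, and expressed as %ID/g (mean ± standard error).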

[11] = organism: Rattus norvegicus; assay: Radioactivity distribution in tumor of tumor-bearing fischer rat after injection of [18F]fluoro-2-methylpropanoic acid after 5 min; type: ADME, organism-based; details: in vivo; procedure, shortened: as §3
[12] = organism: Rattus norvegicus; assay: Radioactivity distribution in lung of tumor-bearing fischer rat after injection of [18F]-fluoro-2-methylpropanoic acid after 5 min; type: ADME, organism-based; details: in vivo; procedure, shortened: as §2
[13] = organism: Rattus norvegicus; assay: Radioactivity distribution in liver of normal fischer rat after injection of [18F]fluoro-2-methylpropanoic acid after 60 min.; type: ADME, organism-based; details: in vivo, 1 h; procedure, shortened: as §5
[14] = organism: Rattus norvegicus; assay: Radioactivity distribution in brain of tumor-bearing fischer rat after injection of [18F]fluoro-2-methylpropanoic acid after 5 min; type: ADME, organism-based; details: in vivo; procedure, shortened: as §4
[15] = organism: Rattus norvegicus; assay: Radioactivity distribution in liver of normal fischer rat after injection of [18F]fluoro-2-methylpropanoic acid after 5 min.; type: ADME, organism-based; details: in vivo; procedure, shortened: as §5
[16] = organism: Rattus norvegicus; assay: Radioactivity distribution in kidney of tumor-bearing fischer rat after injection of [18F]fluoro-2-methylpropanoic acid after 60 min; type: ADME, organism-based; details: in vivo, 1 h; procedure, shortened: as §2
[17] = organism: Rattus norvegicus; assay: Radioactivity distribution in testis of tumor-bearing fischer rat after injection of [18F]fluoro-2-methylpropanoic acid after 120 min; type: ADME, organism-based; details: in vivo, 2 h; procedure, shortened: as §3
[18] = organism: Rattus norvegicus; assay: Radioactivity distribution in spleen of normal fischer rat after injection of [18F]fluoro-2-methylpropanoic acid after 30 min.; type: ADME, organism-based; details: in vivo, 0.5 h
Procedure, shortened: (§6)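 Male Fischer 344 rats (200–250 g), fed ad libitum, under intramuscular ketamine:xylazine anesthesia, got ~85 μCi radiotracer in 0.3 mL sterile water by tail-vein catheter. Groups of four were killed at 5, 30, 60 or 120 min. Dissected tissues were weighed and gamma-counted with dose standards. Counts were decay-corrected and given as %ID/g, mean ± standard error. Tissues were compared by one-way ANOVA.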

[19] = organism: Rattus norvegicus; assay: Radioactivity distribution in pancreas of tumor-bearing fischer rat after injection of [18F]-fluoro-2-methylpropanoic acid after 5 min; type: ADME, organism-based; details: in vivo; procedure, shortened: as §2
[20] = organism: Rattus norvegicus; assay: Radioactivity distribution in muscle of tumor-bearing fischer rat after injection of [18F]-fluoro-2-methylpropanoic acid after 5 min; type: ADME, organism-based, Muscle tissue; details: in vivo; procedure, shortened: as §2
[21] = organism: Rattus norvegicus; assay: Radioactivity distribution in bone of tumor-bearing fischer rat after injection of [18F]fluoro-2-methylpropanoic acid after 120 min; type: ADME, organism-based, Bone element; details: in vivo, 2 h; procedure, shortened: as §4
[22] = organism: Rattus norvegicus; assay: Radioactivity distribution in muscle of normal fischer rat after injection of [18F]fluoro-2-methylpropanoic acid after 30 min.; type: ADME, organism-based, Muscle tissue; details: in vivo, 0.5 h; procedure, shortened: as §5
[23] = organism: Rattus norvegicus; assay: Radioactivity distribution in heart of tumor-bearing fischer rat after injection of [18F]fluoro-2-methylpropanoic acid after 60 min; type: ADME, organism-based; details: in vivo, 1 h; procedure, shortened: as §4
[24] = organism: Rattus norvegicus; assay: Radioactivity distribution in lung of normal fischer rat after injection of [18F]fluoro-2-methylpropanoic acid after 120 min.; type: ADME, organism-based; details: in vivo, 2 h; procedure, shortened: as §5
[25] = organism: Rattus norvegicus; assay: Radioactivity distribution in muscle of normal fischer rat after injection of [18F]fluoro-2-methylpropanoic acid after 120 min.; type: ADME, organism-based, Muscle tissue; details: in vivo, 2 h; procedure, shortened: as §5
[26] = organism: Rattus norvegicus; assay: Radioactivity distribution in lung of normal fischer rat after injection of [18F]fluoro-2-methylpropanoic acid after 30 min.; type: ADME, organism-based; details: in vivo, 0.5 h; procedure, shortened: as §5
[27] = organism: Rattus norvegicus; assay: Radioactivity distribution in blood of normal fischer rat after injection of [18F]fluoro-2-methylpropanoic acid after 120 min.; type: ADME, organism-based; details: in vivo, 2 h; procedure, shortened: as §1
[28] = organism: Rattus norvegicus; assay: Radioactivity distribution in lung of normal fischer rat after injection of [18F]fluoro-2-methylpropanoic acid after 5 min.; type: ADME, organism-based; details: in vivo; procedure, shortened: as §5
[29] = organism: Rattus norvegicus; assay: Radioactivity distribution in testis of normal fischer rat after injection of [18F]fluoro-2-methylpropanoic acid after 120 min.; type: ADME, organism-based; details: in vivo, 2 h; procedure, shortened: as §6
[30] = organism: Rattus norvegicus; assay: Radioactivity distribution in blood of tumor-bearing fischer rat after injection of [18F]fluoro-2-methylpropanoic acid after 60 min; type: ADME, organism-based; details: in vivo, 1 h; procedure, shortened: as §4
[31] = organism: Rattus norvegicus; assay: Radioactivity distribution in brain of tumor-bearing fischer rat after injection of [18F]fluoro-2-methylpropanoic acid after 60 min; type: ADME, organism-based; details: in vivo, 1 h; procedure, shortened: as §4
[32] = organism: Rattus norvegicus; assay: Radioactivity distribution in lung of tumor-bearing fischer rat after injection of [18F]fluoro-2-methylpropanoic acid after 60 min; type: ADME, organism-based; details: in vivo, 1 h; procedure, shortened: as §2
[33] = organism: Rattus norvegicus; assay: Radioactivity distribution in kidney of normal fischer rat after injection of [18F]fluoro-2-methylpropanoic acid after 30 min.; type: ADME, organism-based; details: in vivo, 0.5 h; procedure, shortened: as §1
[34] = organism: Rattus norvegicus; assay: Radioactivity distribution in lung of normal fischer rat after injection of [18F]-fluoro-2-methylpropanoic acid after 60 min.; type: ADME, organism-based; details: in vivo, 1 h; procedure, shortened: as §5

CC(N)(C[18F])C(=O)O.Cl (centres undefined) was tested, and the ID/g [1] was 0.13%, the ID/g [2] was 1.42% and the ID/g [3] was 0.14%. For the same compound, the ID/g [4] was 0.29%, the ID/g [5] was 0.16% and the ID/g [6] was 0.06%. For the same compound, the ID/g [7] was 0.25%, the ID/g [8] was 0.05% and the ID/g [9] was 2.86%. It also gave an ID/g [10] of 2.93%, an ID/g [11] of 0.91% and an ID/g [12] of 0.84%. The ID/g [13] was 0.5%, the ID/g [14] was 0.035% and the ID/g [15] was 0.65%. The ID/g [16] was 6.2%, the ID/g [17] was 0.11% and the ID/g [18] was 0.54%. For the same compound, the ID/g [19] was 5.31%, the ID/g [20] was 0.39% and the ID/g [21] was 0.16%. For the same compound, the ID/g [22] was 0.22%, the ID/g [23] was 0.33% and the ID/g [24] was 0.37%. For the same compound, the ID/g [25] was 0.19%, the ID/g [26] was 0.54% and the ID/g [27] was 0.15%. For the same compound, the ID/g [28] was 0.55%, the ID/g [29] was 0.1% and the ID/g [30] was 0.26%. It also gave an ID/g [31] of 0.054%, an ID/g [32] of 0.38% and an ID/g [33] of 5.59%. For the same compound, the ID/g [34] was 0.44%.

Reference: ChEMBL document CHEMBL1135739, “Radiolabeled amino acids for tumor imaging with PET: radiosynthesis and biological evaluation of 2-amino-3-[18F]fluoro-2-methylpropanoic acid and 3-[18F]fluoro-2-methyl-2-(methylamino)propanoic acid” (J Med Chem, 2002)
